In brackets after ≈: the same amount, converted by molar mass.
Key:
Streptococcus pneumoniae [1] = test: Antimicrobial activity against Streptococcus pneumoniae ATCC 10813 by broth dilution method; type: functional
In short: (§1)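 Ceftobiprole MIC determined by CLSI (NCCLS) broth microdilution.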

Streptococcus pneumoniae [2] = test: Antimicrobial activity against Streptococcus pneumoniae MNO-418 by broth dilution method; type: functional
In short: (§2)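 Ceftobiprole MIC by broth microdilution per Clinical and Laboratory Standards Institute (formerly NCCLS) methods, using ceftobiprole standard powder.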

Streptococcus pneumoniae [3] = test: Antimicrobial activity against Streptococcus pneumoniae CDC 145 by broth dilution method; type: functional; in short: as §1
Streptococcus pneumoniae [4] = test: Antimicrobial activity against Streptococcus pneumoniae CDC 1293 by broth dilution method; type: functional; in short: as §1
Streptococcus pneumoniae [5] = test: Antimicrobial activity against Streptococcus pneumoniae CDC 1329 by broth dilution method; type: functional; in short: as §1
Streptococcus pneumoniae [6] = test: Antimicrobial activity against Streptococcus pneumoniae CDC 673 by broth dilution method; type: functional; in short: as §2
Staphylococcus aureus [7] = test: Antimicrobial activity against Staphylococcus aureus ATCC 33591 by broth dilution method; type: functional; in short: as §2
Staphylococcus aureus [8] = test: Antimicrobial activity against methicillin-resistant Staphylococcus aureus WIS-1 by broth dilution method; type: functional; in short: as §2
Staphylococcus aureus [9] = test: Antimicrobial activity against methicillin-resistant Staphylococcus aureus 11888 by broth dilution method; type: functional; in short: as §2
Staphylococcus aureus [10] = test: Antimicrobial activity against methicillin-resistant Staphylococcus aureus 12248 by broth dilution method; type: functional; in short: as §2
Staphylococcus aureus [11] = test: Antimicrobial activity against methicillin-resistant Staphylococcus aureus 22115 by broth dilution method; type: functional; in short: as §2
Staphylococcus aureus [12] = test: Antimicrobial activity against Staphylococcus aureus ATCC 22923 by broth dilution method; type: functional; in short: as §2
Staphylococcus aureus [13] = test: Antimicrobial activity against Staphylococcus aureus ATCC 29213 by broth dilution method; type: functional; in short: as §2
Staphylococcus aureus [14] = test: Antimicrobial activity against Staphylococcus aureus ATCC Smith by broth dilution method; type: functional; in short: as §2
Escherichia coli = test: Antimicrobial activity against Escherichia coli ATCC 25922 by broth dilution method; type: functional; in short: as §1
Klebsiella pneumoniae = test: Antimicrobial activity against Klebsiella pneumoniae ATCC 43816 by broth dilution method; type: functional; in short: as §1
Enterobacter cloacae [15] = test: Antimicrobial activity against Enterobacter cloacae 2249 by broth dilution method; type: functional; in short: as §1
Enterobacter cloacae [16] = test: Antimicrobial activity against Enterobacter cloacae 4567 by broth dilution method; type: functional; in short: as §1
Pseudomonas aeruginosa = test: Antimicrobial activity against Pseudomonas aeruginosa ATCC 27853 by broth dilution method; type: functional; in short: as §2
[17] = Cmax in CD1 neutropenic mouse with bacterial infection in thigh at 40 mg/kg, sc; type: ADME, organism-based; set-up: dose 40 mg/kg, route subcutaneous; details: in vivo
In short: (§3)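 Neutropenic thigh-infected mice (cyclophosphamide i.p. 150 mg/kg day −4, 100 mg/kg day −1) given single s.c. ceftobiprole medocaril doses; two groups of three mice per dose bled retro-orbitally at 0.5–6 h, each animal 3–4 times. Total serum drug measured by agar diffusion bioassay with E. coli NIH-J (linear 0.25–256 μg/ml). Cmax, t1/2 and AUC from one-compartment model.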

[18] = Cmax in CD1 neutropenic mouse with bacterial infection in thigh at 160 mg/kg, sc; type: ADME, organism-based; set-up: dose 160 mg/kg, route subcutaneous; details: in vivo; in short: as §3
[19] = Half life in CD1 neutropenic mouse with bacterial infection in thigh at 40 mg/kg, sc; type: ADME, organism-based; set-up: dose 40 mg/kg, route subcutaneous; details: in vivo; in short: as §3
[20] = Half life in CD1 neutropenic mouse with bacterial infection in thigh at 160 mg/kg, sc; type: ADME, organism-based; set-up: dose 160 mg/kg, route subcutaneous; details: in vivo; in short: as §3
[21] = AUC in CD1 neutropenic mouse with bacterial infection in thigh at 40 mg/kg, sc; type: ADME, organism-based; set-up: dose 40 mg/kg, route subcutaneous; details: plasma; in short: as §3
[22] = AUC in CD1 neutropenic mouse with bacterial infection in thigh at 160 mg/kg, sc; type: ADME, organism-based; set-up: dose 160 mg/kg, route subcutaneous; details: plasma; in short: as §3
[23] = T>MIC in Streptococcus pneumoniae ATCC 10813 infected CD1 neutropenic mouse at static dose of 0.180 mg/kg, sc administered every 6 hrs; type: functional; details: dose 0.18 mg/kg; route subcutaneous
In short: (§4)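 Neutropenic mice (cyclophosphamide i.p. 150 and 100 mg/kg, 4 and 1 days pre-infection) given 0.1 ml thigh inoculum (1:10 dilution of 10^8 CFU/ml), then treated from 2 h post-infection for 24 h with s.c. ceftobiprole medocaril (0.010–160 mg/kg) at varied intervals. Thigh CFU plated from homogenates. Static dose came from a sigmoid Hill model, and T>MIC was estimated from mouse PK and MIC.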

[24] = T>MIC in Streptococcus pneumoniae MNO-418 infected CD1 neutropenic mouse at static dose of 0.238 mg/kg, sc administered every 6 hrs; type: functional; details: route subcutaneous; in short: as §4
[25] = T>MIC in Streptococcus pneumoniae CDC-145 infected CD1 neutropenic mouse at static dose of 0.956 mg/kg, sc administered every 6 hrs; type: functional; details: route subcutaneous; in short: as §4
[26] = T>MIC in Streptococcus pneumoniae CDC 1293 infected CD1 neutropenic mouse at static dose of 2.72 mg/kg, sc administered every 6 hrs; type: functional; details: route subcutaneous; in short: as §4
[27] = T>MIC in Streptococcus pneumoniae CDC 1329 infected CD1 neutropenic mouse at static dose of 2.93 mg/kg, sc administered every 6 hrs; type: functional; details: route subcutaneous; in short: as §4
[28] = T>MIC in Streptococcus pneumoniae CDC 673 infected CD1 neutropenic mouse at static dose of 6.68 mg/kg, sc administered every 6 hrs; type: functional; details: route subcutaneous; in short: as §4
[29] = T>MIC in Staphylococcus aureus ATCC 33591 infected CD1 neutropenic mouse at static dose of 7.91 mg/kg, sc administered every 6 hrs; type: functional; details: route subcutaneous; in short: as §4
[30] = T>MIC in methicillin-resistant Staphylococcus aureus WIS-1 infected CD1 neutropenic mouse at static dose of 16.1 mg/kg, sc administered every 6 hrs; type: functional; details: route subcutaneous

Nc1nc(/C(=N/O)C(=O)N[C@@H]2C(=O)N3C(C(=O)O)=C(/C=C4\CCN([C@@H]5CCNC5)C4=O)CS[C@H]23)ns1 [CEFTOBIPROLE]
MIC (Streptococcus pneumoniae [1]): 0.03 µg/mL (≈ 0.0561 µM)
MIC (Streptococcus pneumoniae [2]): 0.015 µg/mL (≈ 0.0281 µM)
MIC (Streptococcus pneumoniae [3]): 0.25 µg/mL (≈ 0.468 µM)
MIC (Streptococcus pneumoniae [4]): 0.5 µg/mL (≈ 0.935 µM)
MIC (Streptococcus pneumoniae [5]): 0.25 µg/mL (≈ 0.468 µM)
MIC (Streptococcus pneumoniae [6]): 1 µg/mL (≈ 1.87 µM)
MIC (Staphylococcus aureus [7]): 1 µg/mL (≈ 1.87 µM)
MIC (Staphylococcus aureus [8]): 1 µg/mL (≈ 1.87 µM)
MIC (Staphylococcus aureus [9]): 2 µg/mL (≈ 3.74 µM)
MIC (Staphylococcus aureus [10]): 2 µg/mL (≈ 3.74 µM)
MIC (Staphylococcus aureus [11]): 1 µg/mL (≈ 1.87 µM)
MIC (Staphylococcus aureus [12]): 0.5 µg/mL (≈ 0.935 µM)
MIC (Staphylococcus aureus [13]): 0.5 µg/mL (≈ 0.935 µM)
MIC (Staphylococcus aureus [14]): 0.5 µg/mL (≈ 0.935 µM)
MIC (Escherichia coli): 0.06 µg/mL (≈ 0.112 µM)
MIC (Klebsiella pneumoniae): 0.06 µg/mL (≈ 0.112 µM)
MIC (Enterobacter cloacae [15]): 2 µg/mL (≈ 3.74 µM)
MIC (Enterobacter cloacae [16]): 0.5 µg/mL (≈ 0.935 µM)
MIC (Pseudomonas aeruginosa): 2 µg/mL (≈ 3.74 µM)
Cmax [17]: 31.2 µg/mL
Cmax [18]: 144 µg/mL
half-life [19]: 19.8 min
half-life [20]: 31.7 min
AUC [21]: 27.8 µg·h/mL
AUC [22]: 213 µg·h/mL
fT>MIC [23]: 19.4%
fT>MIC [24]: 21.3%
fT>MIC [25]: 15.2%
fT>MIC [26]: 16.3%
fT>MIC [27]: 22.2%
fT>MIC [28]: 18.5%
fT>MIC [29]: 19.1%
fT>MIC [30]: 25%
